ChEMBL document CHEMBL2311404, “Synthesis, antibacterial activity and docking of 14-membered 9-O-(3-arylalkyl) oxime 11,12-cyclic carbonate ketolides” (2013)
Values after ≈ are worked out from the molar mass of the structure shown.

How the values were obtained:
Type in all cases: functional
Staphylococcus aureus [1] = experiment: Antibacterial activity against methicillin-resistant, inducible MLS-resistant Staphylococcus aureus PU 32 expressing ermA gene by broth microdilution method
Method in brief: (§1)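 Clinical isolates confirmed by 16S rDNA sequencing. MIC determined by broth microdilution following CLSI recommendations. Quality-control strains were S. aureus ATCC 29213 and S. pneumoniae ATCC 49619. Azithromycin and clarithromycin were run in parallel as reference agents.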

Streptococcus pneumoniae [2] = experiment: Antibacterial activity against penicillin-resistant, constitutive MLS-resistant Streptococcus pneumoniae PU 11 expressing erm and mef genes by broth microdilution method; method in brief: as §1
Streptococcus pyogenes [3] = experiment: Antibacterial activity against erythromycin-susceptible Streptococcus pyogenes A3 by broth microdilution method
Method in brief: (§2)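 MIC by broth microdilution following CLSI recommendations. Clinical isolates were identified by 16S rDNA sequencing and labeled by genotype and phenotype. S. aureus ATCC 29213 and S. pneumoniae ATCC 49619 served as control strains, with azithromycin and clarithromycin as reference agents.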

Streptococcus pneumoniae [4] = experiment: Antibacterial activity against penicillin-susceptible Streptococcus pneumoniae PU 09 expressing mef gene by broth microdilution method; method in brief: as §2
Streptococcus pyogenes [5] = experiment: Antibacterial activity against constitutive MLS-resistant Streptococcus pyogenes A2 by broth microdilution method; method in brief: as §1
Staphylococcus hominis = experiment: Antibacterial activity against methicillin-resistant, inducible MLS-resistant, coagulase-deficient Staphylococcus hominis E 3 by broth microdilution method; method in brief: as §1
[6] = tested on: Staphylococcus epidermidis; experiment: Antibacterial activity against methicillin-resistant, constitutive MLS-resistant Staphylococcus epidermidis E 2 by broth microdilution method; method in brief: as §1
Streptococcus pneumoniae [7] = experiment: Antibacterial activity against penicillin-susceptible, constitutive MLS-resistant Streptococcus pneumoniae PU 27 expressing erm gene by broth microdilution method; method in brief: as §1
Streptococcus pneumoniae [8] = experiment: Antibacterial activity against erythromycin-sensitive Streptococcus pneumoniae ATCC 49619 by broth microdilution method; method in brief: as §2
[9] = tested on: Streptococcus dysgalactiae; experiment: Antibacterial activity against erythromycin-resistant Streptococcus dysgalactiae A1 expressing efflux pump by broth microdilution method; method in brief: as §1
[10] = tested on: Staphylococcus epidermidis; experiment: Antibacterial activity against methicillin-susceptible, inducible MLS-resistant Staphylococcus epidermidis E 1 by broth microdilution method; method in brief: as §1
Staphylococcus aureus [11] = experiment: Antibacterial activity against erythromycin-susceptible Staphylococcus aureus ATCC 29213 by broth microdilution method; method in brief: as §2
[12] = tested on: Staphylococcus haemolyticus; experiment: Antibacterial activity against methicillin-resistant, constitutive MLS-resistant, coagulase-deficient Staphylococcus haemolyticus PU 19 expressing ermA gene by broth microdilution method; method in brief: as §1
Staphylococcus aureus [13] = experiment: Antibacterial activity against methicillin-sensitive, inducible MLS-resistant Staphylococcus aureus PU 64 expressing ermA gene by broth microdilution method; method in brief: as §1
Staphylococcus aureus [14] = experiment: Antibacterial activity against methicillin-resistant, constitutive MLS-resistant Staphylococcus aureus PU 20 expressing ermC gene by broth microdilution method; method in brief: as §1

Row | Compound | MIC (Staphylococcus aureus [1]) | MIC (Streptococcus pneumoniae [2]) | MIC (Streptococcus pyogenes [3]) | MIC (Streptococcus pneumoniae [4]) | MIC (Streptococcus pyogenes [5]) | MIC (Staphylococcus hominis) | MIC [6] | MIC (Streptococcus pneumoniae [7]) | MIC (Streptococcus pneumoniae [8]) | MIC [9] | MIC [10] | MIC (Staphylococcus aureus [11]) | MIC [12] | MIC (Staphylococcus aureus [13]) | MIC (Staphylococcus aureus [14])
1 | CC[C@H]1OC(=O)[C@H](C)C(=O)[C@H](C)[C@@H](O[C@@H]2O[C@H](C)C[C@H](N(C)C)[C@H]2O)[C@](C)(OC)C[C@@H](C)/C(=N\OCC#Cc2cccnc2)[C@H](C)[C@H]2OC(=O)O[C@@]21C | 0.125 µg/mL (≈ 0.168 µM) | 128 µg/mL (≈ 172 µM) | ≤ 0.008 µg/mL | 0.25 µg/mL (≈ 0.336 µM) | 64 µg/mL (≈ 86 µM) | 0.125 µg/mL (≈ 0.168 µM) | 256 µg/mL (≈ 344 µM) | 0.25 µg/mL (≈ 0.336 µM) | ≤ 0.008 µg/mL | 0.125 µg/mL (≈ 0.168 µM) | 0.125 µg/mL (≈ 0.168 µM) | 0.064 µg/mL (≈ 0.086 µM) | > 256 µg/mL | – | –
2 | CC[C@H]1OC(=O)[C@H](C)C(=O)[C@H](C)[C@@H](O[C@@H]2O[C@H](C)C[C@H](N(C)C)[C@H]2O)[C@](C)(OC)C[C@@H](C)/C(=N\OCC#Cc2cccc3cnccc23)[C@H](C)[C@H]2OC(=O)O[C@@]21C | 0.125 µg/mL (≈ 0.157 µM) | 32 µg/mL (≈ 40.3 µM) | ≤ 0.008 µg/mL | 0.125 µg/mL (≈ 0.157 µM) | 32 µg/mL (≈ 40.3 µM) | 0.125 µg/mL (≈ 0.157 µM) | 64 µg/mL (≈ 80.6 µM) | 0.125 µg/mL (≈ 0.157 µM) | 0.016 µg/mL (≈ 0.0202 µM) | 0.125 µg/mL (≈ 0.157 µM) | 0.064 µg/mL (≈ 0.0806 µM) | 0.064 µg/mL (≈ 0.0806 µM) | 64 µg/mL (≈ 80.6 µM) | – | –
3 | CC[C@H]1OC(=O)[C@H](C)C(=O)[C@H](C)[C@@H](O[C@@H]2O[C@H](C)C[C@H](N(C)C)[C@H]2O)[C@](C)(OC)C[C@@H](C)/C(=N\OCCCc2cncc3ccccc23)[C@H](C)[C@H]2OC(=O)O[C@@]21C | 0.5 µg/mL (≈ 0.627 µM) | 32 µg/mL (≈ 40.1 µM) | 0.016 µg/mL (≈ 0.0201 µM) | 0.5 µg/mL (≈ 0.627 µM) | 64 µg/mL (≈ 80.2 µM) | 0.5 µg/mL (≈ 0.627 µM) | > 256 µg/mL | 1 µg/mL (≈ 1.25 µM) | 0.032 µg/mL (≈ 0.0401 µM) | 0.25 µg/mL (≈ 0.313 µM) | 0.25 µg/mL (≈ 0.313 µM) | 0.125 µg/mL (≈ 0.157 µM) | > 256 µg/mL | 0.25 µg/mL (≈ 0.313 µM) | > 256 µg/mL
4 | CC[C@H]1OC(=O)[C@H](C)C(=O)[C@H](C)[C@@H](O[C@@H]2O[C@H](C)C[C@H](N(C)C)[C@H]2O)[C@](C)(OC)C[C@@H](C)/C(=N\OCC#Cc2ccnc3ccccc23)[C@H](C)[C@H]2OC(=O)O[C@@]21C | 0.5 µg/mL (≈ 0.63 µM) | 32 µg/mL (≈ 40.3 µM) | 0.016 µg/mL (≈ 0.0202 µM) | 0.5 µg/mL (≈ 0.63 µM) | 32 µg/mL (≈ 40.3 µM) | 0.25 µg/mL (≈ 0.315 µM) | 64 µg/mL (≈ 80.6 µM) | 1 µg/mL (≈ 1.26 µM) | 0.016 µg/mL (≈ 0.0202 µM) | 0.25 µg/mL (≈ 0.315 µM) | 0.25 µg/mL (≈ 0.315 µM) | 0.5 µg/mL (≈ 0.63 µM) | 64 µg/mL (≈ 80.6 µM) | – | –
5 | CC[C@H]1OC(=O)[C@H](C)C(=O)[C@H](C)[C@@H](O[C@@H]2O[C@H](C)C[C@H](N(C)C)[C@H]2O)[C@](C)(OC)C[C@@H](C)/C(=N\OCC#Cc2ccc(-c3ccccn3)s2)[C@H](C)[C@H]2OC(=O)O[C@@]21C | 1 µg/mL (≈ 1.21 µM) | 32 µg/mL (≈ 38.7 µM) | 0.125 µg/mL (≈ 0.151 µM) | 2 µg/mL (≈ 2.42 µM) | 32 µg/mL (≈ 38.7 µM) | 8 µg/mL (≈ 9.68 µM) | 128 µg/mL (≈ 155 µM) | 0.25 µg/mL (≈ 0.303 µM) | ≤ 0.008 µg/mL | 2 µg/mL (≈ 2.42 µM) | 4 µg/mL (≈ 4.84 µM) | 1 µg/mL (≈ 1.21 µM) | – | – | –
6 | CC[C@H]1OC(=O)[C@H](C)C(=O)[C@H](C)[C@@H](O[C@@H]2O[C@H](C)C[C@H](N(C)C)[C@H]2O)[C@](C)(OC)C[C@@H](C)/C(=N\OCC#Cc2cccs2)[C@H](C)[C@H]2OC(=O)O[C@@]21C | 1 µg/mL (≈ 1.34 µM) | 64 µg/mL (≈ 85.5 µM) | 0.25 µg/mL (≈ 0.334 µM) | 1 µg/mL (≈ 1.34 µM) | 32 µg/mL (≈ 42.7 µM) | 1 µg/mL (≈ 1.34 µM) | 64 µg/mL (≈ 85.5 µM) | 4 µg/mL (≈ 5.34 µM) | 0.25 µg/mL (≈ 0.334 µM) | 1 µg/mL (≈ 1.34 µM) | 1 µg/mL (≈ 1.34 µM) | 1 µg/mL (≈ 1.34 µM) | 64 µg/mL (≈ 85.5 µM) | – | –
7 | CC[C@H]1OC(=O)[C@H](C)C(=O)[C@H](C)[C@@H](O[C@@H]2O[C@H](C)C[C@H](N(C)C)[C@H]2O)[C@](C)(OC)C[C@@H](C)/C(=N\OC/C=C/c2cnc3ccccc3c2)[C@H](C)[C@H]2OC(=O)O[C@@]21C | 0.5 µg/mL (≈ 0.628 µM) | 32 µg/mL (≈ 40.2 µM) | ≤ 0.008 µg/mL | 0.25 µg/mL (≈ 0.314 µM) | 32 µg/mL (≈ 40.2 µM) | 0.064 µg/mL (≈ 0.0804 µM) | > 256 µg/mL | 0.125 µg/mL (≈ 0.157 µM) | 0.016 µg/mL (≈ 0.0201 µM) | 0.25 µg/mL (≈ 0.314 µM) | 0.032 µg/mL (≈ 0.0402 µM) | 0.25 µg/mL (≈ 0.314 µM) | > 256 µg/mL | 0.064 µg/mL (≈ 0.0804 µM) | > 256 µg/mL
8 | CC[C@H]1OC(=O)[C@H](C)[C@@H](O[C@H]2C[C@@](C)(OC)[C@@H](O)[C@H](C)O2)[C@H](C)[C@@H](O[C@@H]2O[C@H](C)C[C@H](N(C)C)[C@H]2O)[C@](C)(O)C[C@@H](C)CN(C)[C@H](C)[C@@H](O)[C@]1(C)O [AZITHROMYCIN] | 8 µg/mL (≈ 10.7 µM) | > 256 µg/mL | 0.125 µg/mL (≈ 0.167 µM) | 8 µg/mL (≈ 10.7 µM) | > 256 µg/mL | > 256 µg/mL | > 256 µg/mL | 64 µg/mL (≈ 85.4 µM) | 0.25 µg/mL (≈ 0.334 µM) | 32 µg/mL (≈ 42.7 µM) | > 256 µg/mL | 1 µg/mL (≈ 1.34 µM) | > 256 µg/mL | 8 µg/mL (≈ 10.7 µM) | > 256 µg/mL
9 | CC[C@H]1OC(=O)[C@H](C)C(=O)[C@H](C)[C@@H](O[C@@H]2O[C@H](C)C[C@H](N(C)C)[C@H]2O)[C@](C)(OC)C[C@@H](C)/C(=N\OCC#Cc2ccccn2)[C@H](C)[C@H]2OC(=O)O[C@@]21C | 0.125 µg/mL (≈ 0.168 µM) | 128 µg/mL (≈ 172 µM) | ≤ 0.008 µg/mL | 0.25 µg/mL (≈ 0.336 µM) | 128 µg/mL (≈ 172 µM) | 0.125 µg/mL (≈ 0.168 µM) | > 256 µg/mL | 0.5 µg/mL (≈ 0.672 µM) | ≤ 0.008 µg/mL | 0.064 µg/mL (≈ 0.086 µM) | 0.125 µg/mL (≈ 0.168 µM) | 0.064 µg/mL (≈ 0.086 µM) | > 256 µg/mL | – | –
10 | CC[C@H]1OC(=O)[C@H](C)C(=O)[C@H](C)[C@@H](O[C@@H]2O[C@H](C)C[C@H](N(C)C)[C@H]2O)[C@](C)(OC)C[C@@H](C)/C(=N\OCC#Cc2ccc(C(=O)c3ccccc3)s2)[C@H](C)[C@H]2OC(=O)O[C@@]21C | 2 µg/mL (≈ 2.34 µM) | 64 µg/mL (≈ 75 µM) | 0.064 µg/mL (≈ 0.075 µM) | 2 µg/mL (≈ 2.34 µM) | 32 µg/mL (≈ 37.5 µM) | 2 µg/mL (≈ 2.34 µM) | 128 µg/mL (≈ 150 µM) | 1 µg/mL (≈ 1.17 µM) | 0.125 µg/mL (≈ 0.147 µM) | 2 µg/mL (≈ 2.34 µM) | 2 µg/mL (≈ 2.34 µM) | 2 µg/mL (≈ 2.34 µM) | 128 µg/mL (≈ 150 µM) | – | –
11 | CC[C@H]1OC(=O)[C@H](C)C(=O)[C@H](C)[C@@H](O[C@@H]2O[C@H](C)C[C@H](N(C)C)[C@H]2O)[C@](C)(OC)C[C@@H](C)/C(=N\OCC#Cc2ccc3[nH]ccc3c2)[C@H](C)[C@H]2OC(=O)O[C@@]21C | 2 µg/mL (≈ 2.56 µM) | 128 µg/mL (≈ 164 µM) | 0.5 µg/mL (≈ 0.639 µM) | 2 µg/mL (≈ 2.56 µM) | 128 µg/mL (≈ 164 µM) | 8 µg/mL (≈ 10.2 µM) | > 256 µg/mL | 4 µg/mL (≈ 5.12 µM) | 0.5 µg/mL (≈ 0.639 µM) | 2 µg/mL (≈ 2.56 µM) | 2 µg/mL (≈ 2.56 µM) | 1 µg/mL (≈ 1.28 µM) | – | – | –
